Experimental data taken from ChEMBL document CHEMBL1126697, “Bis(heteroaryl)piperazine (BHAP) reverse transcriptase inhibitors: structure-activity relationships of novel substituted indole analogues and the identification of 1-[(5-methanesulfonamido-1H-indol-2-yl)-carbonyl]-4-[3- [(1-methylethyl)amino]-pyridinyl]piperazine monomethanesulfonate (U-90152S), a …” (J Med Chem, 1993).
Structures can show the parent of a compound that is named as a salt.

Assays:
[1] = test system: Human immunodeficiency virus 1; assay: Inhibition of HIV-1 IIIB replication in MT2 (human lymphocyte) cells.; type: functional; details: Human immunodeficiency virus 1, MT2; read-out: ED50 (the source's name)
How it was run: (§1)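 HIV-1 IIIb infected MT-2 cells at multiplicity of infection 0.001. Syncytium formation scored 4 days post-infection, at peak viral cytopathic effect. Three drug concentrations, 10-fold dilution series. ED50 given as a range when it fell between dilutions. Viability by trypan blue exclusion.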

[2] = Cytotoxic concentration against PBMC cells; type: functional; details: Homo sapiens
How it was run: (§2)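 PBMC (1×10^6 cells) infected with inoculum containing 1 ng p24 of HIV-1 D34 isolate. Supernatant p24 measured 4 days after infection. Four drug concentrations, 10-fold dilution series. ED50 given as a range when it fell between dilutions. Viability by mitogen-stimulated cell proliferation. Mesylate salts used in this assay.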

[3] = target: Human immunodeficiency virus type 1 reverse transcriptase (Human immunodeficiency virus 1, UniProt Q72547); assay: In vitro inhibition of HIV-1 reverse transcriptase
[4] = target: Human immunodeficiency virus type 1 reverse transcriptase (Human immunodeficiency virus 1) (UniProt Q72547); assay: In vitro inhibition of HIV-1 reverse transcriptase at 100 uM
MT2 = assay: Cytotoxic concentration against MT-2 cells; type: functional; details: Homo sapiens; how it was run: as §1
[5] = test system: Human immunodeficiency virus 1; assay: Inhibition of HIV-1 D34 replication in human peripheral blood mononuclear cells.; type: functional; details: read-out: ED50 (the source's name); how it was run: as §2
[6] = test system: Human immunodeficiency virus 1; assay: Inhibition of HIV-1 replication in human lymphocytes [peripheral blood mononuclear cells (PBMC)/D34 was determined as effective dose; type: functional; details: read-out: ED50 (the source's name); how it was run: as §2

SMILES	EC50 [1]	CC50 [2]	IC50 [3]	inhibition [4]	CC50 (MT2)	EC50 [5]	EC50 [6]
CC(C)Nc1cccnc1N1CCN(C(=O)c2cc3ccc(CO)cc3[nH]2)CC1	< 0.25 µM	> 10 µM	0.76 µM	98%	> 10 µM	0.001 µM	
CCNc1cccnc1N1CCN(C(=O)c2cc3ccccc3[nH]2)CC1	0.3 µM	> 10 µM	4 µM	96%	> 10 µM	0.01 µM	
CCc1cc(NCc2nc3c(Cl)ccc(Cl)c3o2)c(O)nc1C [L-697661]	< 0.3 µM	> 10 µM	2.7 µM	98%	> 10 µM	< 0.0001 µM	
CC(C)Nc1cccnc1N1CCN(C(=O)c2cc3cc(NS(=O)(=O)C(F)(F)F)ccc3[nH]2)CC1	0.2 µM	> 10 µM	8.3 µM	94%	> 10 µM	0.1 µM	
CC(C)Nc1cccnc1N1CCN(C(=O)c2cc3ccc(C#N)cc3[nH]2)CC1		> 10 µM	3.9 µM	74%	> 10 µM		
CC(C)Nc1cccnc1N1CCN(C(=O)c2cc3ccc(NS(C)(=O)=O)cc3[nH]2)CC1	< 0.02 µM	> 10 µM	0.5 µM	98%	> 10 µM	0.0001 µM	
CC(C)Nc1cccnc1N1CCN(C(=O)c2cc3cc(OS(C)(=O)=O)ccc3[nH]2)CC1		> 10 µM	5.5 µM	97%	> 10 µM		
CC(C)Nc1cccnc1N1CCN(C(=O)c2cc3cc(NC(=O)C(F)(F)F)ccc3[nH]2)CC1	0.21 µM	> 10 µM	27 µM	85%	> 10 µM	0.001 µM	
CC(C)Nc1cccnc1N1CCN(C(=O)c2cc3cc(N)ccc3[nH]2)CC1		> 10 µM	1 µM	94%	> 10 µM	0.01 µM	
CC(C)Nc1cccnc1N1CCN(C(=O)c2cc3ccc(C=O)cc3[nH]2)CC1	< 0.26 µM	> 10 µM	1.4 µM	94%	> 10 µM	0.0001 µM	
Cc1cn([C@H]2C[C@H](N=[N+]=[N-])[C@@H](CO)O2)c(=O)[nH]c1=O [ZIDOVUDINE]	0.07 µM	> 10 µM			> 10 µM	0.001 µM	
COC(=O)Nc1ccc2[nH]c(C(=O)N3CCN(c4ncccc4NC(C)C)CC3)cc2c1		> 10 µM	2.5 µM	96%	> 10 µM	0.0001 µM	
CC(C)Nc1cccnc1N1CCN(C(=O)c2cc3ccc(OCc4ccccc4)cc3[nH]2)CC1		> 10 µM	37 µM	65%	> 10 µM	0.1 µM	
CC(C)Nc1cccnc1N1CCN(C(=O)c2cc3cc(OCc4ccccc4)ccc3[nH]2)CC1	< 0.21 µM	> 10 µM	4.3 µM	74%	> 10 µM	0.01 µM	
CC(=O)Nc1ccc2[nH]c(C(=O)N3CCN(c4ncccc4NC(C)C)CC3)cc2c1	> 10 µM	> 10 µM	1.8 µM	94%	> 10 µM	0.01 µM	
CC(C)Nc1cccnc1N1CCN(C(=O)c2cc3cc(N(C)S(C)(=O)=O)ccc3[nH]2)CC1		> 10 µM	5.6 µM	95%	> 10 µM	0.001 µM	
CCNc1cccnc1N1CCN(C(=O)c2cc3cc(OC)ccc3[nH]2)CC1 [ATEVIRDINE MESYLATE]	< 0.2 µM	> 10 µM		92%	> 10 µM	0.001 µM	
CC(C)Nc1cccnc1N1CCN(C(=O)c2cc3cc(NS(C)(=O)=O)ccc3[nH]2)CC1 [DELAVIRDINE]	0.01 µM	> 10 µM			> 30 µM	0.0001 µM	
COc1ccc2cc(C(=O)N3CCN(c4ncccc4NC(C)C)CC3)[nH]c2c1	< 0.25 µM	> 10 µM	1.3 µM	97%	> 10 µM	0.01 µM	
CC(C)Nc1cccnc1N1CCN(C(=O)c2cc3ccc(O)cc3[nH]2)CC1		> 10 µM	1.2 µM	97%	> 10 µM		
CC(C)Nc1cccnc1N1CCN(C(=O)c2cc3cc(O)ccc3[nH]2)CC1	< 0.26 µM	> 10 µM	1.3 µM	98%	> 10 µM	0.001 µM	
CC(C)Nc1cccnc1N1CCN(C(=O)c2cc3ccc(OS(C)(=O)=O)cc3[nH]2)CC1		> 10 µM	2.2 µM	97%	> 10 µM		
Cc1ccnc2c1NC(=O)c1cccnc1N2C1CC1 [NEVIRAPINE]		> 10 µM		93%	> 10 µM	0.01 µM	
CC(C)Nc1cccnc1N1CCN(C(=O)c2cc3ccccc3[nH]2)CC1	0.3 µM	> 10 µM	1.2 µM	96%	> 10 µM	0.001 µM	
Cc1ccc2[nH]c(C(=O)N3CCN(c4ncccc4NC(C)C)CC3)cc2c1	0.26 µM	> 10 µM	34 µM	68%	> 10 µM	0.01 µM	
CC(C)Nc1cccnc1N1CCN(C(=O)c2cc3ccc(F)cc3[nH]2)CC1	0.26 µM	> 10 µM	4.4 µM	96%	> 10 µM	0.001 µM	
CCNc1cccnc1N1CCN(C(=O)c2cc3cc(O)ccc3[nH]2)CC1	0.27 µM	> 10 µM	2 µM	89%	> 10 µM		0.01 µM
